The values below come from ChEMBL document CHEMBL1687888, “Synthesis, hypoxia-selective cytotoxicity of new 3-amino-1,2,4-benzotriazine-1,4-dioxide derivatives” (Eur J Med Chem, 2011).

Some results are limits rather than exact numbers.

As a reminder, the IC50 is the point on the concentration scale where inhibition reaches its midpoint.

Type in all cases: functional, cell-based
For test [1], the system named is A549. Kind of test: Cytotoxicity against human A549 cells for 72 hrs under normoxic condition by MTT assay. Particulars: A549, 72 h. The procedure, abridged:
(§1)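 RPMI-1640 with heat-inactivated 10% FBS plus penicillin/streptomycin; hypoxia 3% O2, 5% CO2 or normoxia 20% O2, 5% CO2, 37 °C. Compounds dissolved in DMSO at 10.0 mg/mL (stock), then diluted; cells seeded 5×10³ per well. Viability read by MTT kit; IC50 taken as concentration giving 50% absorbance inhibition versus control cells.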
(Tetrazolium assays rely on reduction of a dye to a coloured formazan, in cell work by metabolically active cells.)

In test [2] the test system is SMMC-7721. The test is described as follows: Cytotoxicity against human SMMC7721 cells for 72 hrs under hypoxic condition by MTT assay. The following applies: SMMC-7721, 72 h. The method, boiled down:
as §1

In test [3] the test system is KB. Kind of test: Cytotoxicity against human KB cells for 72 hrs under normoxic condition by MTT assay. The method, boiled down:
as §1

Test [4] relates to KB. Kind of test: Cytotoxicity against human KB cells for 72 hrs under hypoxic condition by MTT assay. The method, boiled down:
as §1

Test [5] deals with K562. The test is described as follows: Cytotoxicity against human K562 cells for 72 hrs under normoxic condition by MTT assay. The following applies: K562, 72 h. The method, boiled down:
as §1

In test [6] the test system is A549. Kind of test: Cytotoxicity against human A549 cells for 72 hrs under hypoxic condition by MTT assay. The following applies: A549, 72 h. The procedure, abridged: as §1
Test [7] deals with PC-3. The test is described as follows: Cytotoxicity against human PC3 cells for 72 hrs under normoxic condition by MTT assay. The following applies: PC-3, 72 h. The procedure, abridged: as §1
Test [8] concerns PC-3. Kind of test: Cytotoxicity against human PC3 cells for 72 hrs under hypoxic condition by MTT assay. Particulars: PC-3, 72 h. The method, boiled down:
as §1

Test [9] relates to SMMC-7721. The test is described as follows: Cytotoxicity against human SMMC7721 cells for 72 hrs under normoxic condition by MTT assay. The following applies: SMMC-7721, 72 h. The method, boiled down:
as §1

The subject of test [10] is K562. Kind of test: Cytotoxicity against human K562 cells for 72 hrs under hypoxic condition by MTT assay. The following applies: K562, 72 h. The procedure, abridged: as §1

`Nc1n[n+]([O-])c2ccccc2[n+]1[O-]` [TIRAPAZAMINE]: the IC50 with A549 [1] turned out to be 7.43 µM; with SMMC-7721 [2], 4.75 µM; in the test on KB [3], 6.29 µM; in the test with KB [4] it was 18.7 µM; in the test on K562 [5], 19.4 µM; in the test on A549 [6], 1.93 µM. In addition, the half-maximal inhibitory concentration (IC50) in the test on PC-3 [7] was 21 µM; in the test on PC-3 [8], 1.17 µM; in the test on SMMC-7721 [9], 32.8 µM; in the test with K562 [10] it was 1.81 µM.
Take `CCCCCOCNc1n[n+]([O-])c2ccccc2[n+]1[O-]`: the half-inhibitory concentration (IC50) is 6.46 µM in the test with A549 [1]; 3.05 µM with SMMC-7721 [2]; 1.22 µM with KB [3]; 39.5 µM in the test on KB [4]; 14.5 µM with K562 [5]; 2.9 µM in the test with A549 [6]. In addition, the half-maximal inhibitory concentration (IC50) in the test on PC-3 [7] was determined as 9.2 µM; with PC-3 [8], 8.51 µM; with SMMC-7721 [9] it was 17 µM; with K562 [10] it was 3.3 µM.
Consider `COc1ccc2c(c1)[n+]([O-])nc(NCOC(C)c1ccccc1)[n+]2[O-]` (stereo not given), for which the IC50 was 3.13 µM in the test with A549 [1]; 0.74 µM with SMMC-7721 [2]; 0.22 µM in the test with KB [3]; 12.4 µM with KB [4]; 6.69 µM in the test with K562 [5]; 0.22 µM in the test on A549 [6]. Besides, the IC50 in the test with PC-3 [7] was 4.14 µM; in the test with PC-3 [8] it was over 100 µM; with SMMC-7721 [9] it was 8.04 µM; in the test on K562 [10] it was 0.25 µM.
On to `[O-][n+]1nc(NCOCc2ccccc2)[n+]([O-])c2ccccc21`, for which the IC50 with A549 [1] is 10.8 µM; in the test on SMMC-7721 [2], 4.79 µM; in the test with KB [3], 5.72 µM; in the test with KB [4], 12.3 µM; in the test with K562 [5] it was 16.1 µM; with A549 [6], 4.14 µM. Moreover, the IC50 with PC-3 [7] came to 13.4 µM; in the test on PC-3 [8], 11.9 µM; with SMMC-7721 [9] it was 20.1 µM; in the test with K562 [10], 4.69 µM.
For the molecule `[O-][n+]1nc(NCOCc2ccc(Cl)cc2)[n+]([O-])c2ccccc21`, the IC50 was 1.47 µM in the test with A549 [1]; 0.81 µM with SMMC-7721 [2]; 1.3 µM with KB [3]; 8.26 µM in the test with KB [4]; 3.26 µM in the test with K562 [5]; 2.19 µM in the test with A549 [6]. Moreover, the half-inhibitory concentration (IC50) in the test on PC-3 [7] is 5.76 µM; in the test with PC-3 [8], 5.1 µM; with SMMC-7721 [9], 14.5 µM; in the test with K562 [10], 1.85 µM.
As to `CCCCOCNc1n[n+]([O-])c2ccccc2[n+]1[O-]`, the concentration for half-maximal inhibition (IC50) with A549 [1] worked out at 6.31 µM; with SMMC-7721 [2] it was 3.99 µM; in the test with KB [3], 1.75 µM; in the test with KB [4], 15.2 µM; in the test on K562 [5] it was 17.6 µM; in the test with A549 [6] it was 2.32 µM. Further, the IC50 with PC-3 [7] came to 14.7 µM; with PC-3 [8], 6.01 µM; in the test on SMMC-7721 [9] it was 21.1 µM; in the test on K562 [10], 3.24 µM.
With `CCCOCNc1n[n+]([O-])c2cc(OC)ccc2[n+]1[O-]`, the concentration for half-maximal inhibition (IC50) in the test on A549 [1] is 2.81 µM; in the test on SMMC-7721 [2] it was 1.07 µM; in the test on KB [3] it was 3.2 µM; with KB [4] it was 12 µM; in the test on K562 [5] it was 4.28 µM; with A549 [6] it was 2.54 µM. Also, the IC50 in the test on PC-3 [7] came to 6.57 µM; in the test with PC-3 [8] it was 10.6 µM; in the test on SMMC-7721 [9], 2.88 µM; in the test with K562 [10], 3.52 µM.
Take `O=[N+]([O-])c1cccc(COCNc2n[n+]([O-])c3ccccc3[n+]2[O-])c1`: the IC50 in the test on A549 [1] was found to be 2.89 µM; in the test with SMMC-7721 [2] it was 0.52 µM; in the test with KB [3] it was 0.58 µM; in the test with KB [4], 16.6 µM; with K562 [5], 5.65 µM; with A549 [6], 3.44 µM. Also, the IC50 in the test with PC-3 [7] is 3.07 µM; in the test on PC-3 [8] it was over 100 µM; with SMMC-7721 [9], 8.54 µM; with K562 [10] it was 0.65 µM.
In the case of `CC(C)CCOCNc1n[n+]([O-])c2ccccc2[n+]1[O-]`, the IC50 stood at 7.27 µM with A549 [1]; 2.86 µM in the test on SMMC-7721 [2]; 3.04 µM in the test on KB [3]; 5.21 µM in the test with KB [4]; 13.1 µM in the test with K562 [5]; 2.11 µM with A549 [6]. Also, the half-maximal inhibitory concentration (IC50) was 11.1 µM with PC-3 [7], 7.52 µM in the test with PC-3 [8], 15.9 µM with SMMC-7721 [9] and 5.85 µM in the test with K562 [10].
As to `CC(OCNc1n[n+]([O-])c2ccccc2[n+]1[O-])c1ccccc1` (stereo not given), the concentration for half-maximal inhibition (IC50) was found to be 2.71 µM with A549 [1]; 2.47 µM in the test on SMMC-7721 [2]; 2.51 µM with KB [3]; 14 µM in the test on KB [4]; 8.72 µM with K562 [5]; 2.81 µM in the test on A549 [6]. For the same molecule, the IC50 with PC-3 [7] was determined as 6.08 µM; in the test with PC-3 [8] it was 10.7 µM; in the test on SMMC-7721 [9] it was 12.9 µM; with K562 [10], 2.24 µM.
On to `CCCCCOCNc1n[n+]([O-])c2cc(OC)ccc2[n+]1[O-]`, for which the IC50 with A549 [1] worked out at 5.04 µM; in the test on SMMC-7721 [2] it was 0.55 µM; in the test with KB [3], 2.81 µM; in the test with KB [4], 16.9 µM; with K562 [5], 7.11 µM; in the test on A549 [6], 2.51 µM. Besides, the IC50 was determined as 3.63 µM in the test on PC-3 [7], 30.9 µM with PC-3 [8], 12.9 µM in the test with SMMC-7721 [9] and 0.45 µM in the test on K562 [10].
As to `CCCOCNc1n[n+]([O-])c2ccccc2[n+]1[O-]`, the IC50 with A549 [1] stood at 7.46 µM; with SMMC-7721 [2], 5.53 µM; in the test with KB [3] it was 1.95 µM; with KB [4] it was 10.2 µM; with K562 [5], 17.6 µM; in the test on A549 [6], 3.74 µM. Besides, the IC50 stood at 14.2 µM in the test with PC-3 [7], 7.4 µM in the test with PC-3 [8], 19.5 µM with SMMC-7721 [9] and 3.89 µM with K562 [10].
`COCNc1n[n+]([O-])c2ccccc2[n+]1[O-]`: the IC50 came out at 7.45 µM with A549 [1]; 2.48 µM in the test on SMMC-7721 [2]; 1.58 µM with KB [3]; 9.07 µM with KB [4]; 7.8 µM in the test with K562 [5]; 2.77 µM in the test with A549 [6]. The 50% inhibitory concentration (IC50) in the test with PC-3 [7] worked out at 7.51 µM; with PC-3 [8], 4.27 µM; with SMMC-7721 [9] it was 6.67 µM; in the test with K562 [10], 3.79 µM.
For `CCCCCCCOCNc1n[n+]([O-])c2ccccc2[n+]1[O-]`, the IC50 in the test on A549 [1] is 2.61 µM; with SMMC-7721 [2], 3.09 µM; with KB [3], 2.52 µM; in the test on KB [4] it was 14 µM; in the test on K562 [5] it was 2.97 µM; in the test on A549 [6], 3.49 µM. In addition, the IC50 was 1.21 µM with PC-3 [7], 0.39 µM in the test with PC-3 [8], 7.03 µM in the test with SMMC-7721 [9] and 6.17 µM in the test on K562 [10].
Consider `[O-][n+]1nc(NCOC2CCCCC2)[n+]([O-])c2ccccc21`, for which the IC50 was 5.18 µM in the test with A549 [1]; 4.17 µM with SMMC-7721 [2]; 4.39 µM in the test on KB [3]; 22.1 µM in the test on KB [4]; 10.8 µM with K562 [5]; 1.2 µM in the test on A549 [6]. Besides, the half-inhibitory concentration (IC50) turned out to be 3.25 µM with PC-3 [7], 6.67 µM with PC-3 [8], 28.2 µM in the test with SMMC-7721 [9] and 4.88 µM with K562 [10].
For the molecule `COc1ccc2c(c1)[n+]([O-])nc(NCOCc1ccccc1)[n+]2[O-]`, the IC50 with A549 [1] came to 2.5 µM; with SMMC-7721 [2] it was 1.19 µM; with KB [3], 2.4 µM; with KB [4] it was 18.1 µM; with K562 [5], 27.5 µM; in the test on A549 [6] it was 4.47 µM. The IC50 in the test with PC-3 [7] amounted to 8.58 µM; in the test with PC-3 [8], 88.5 µM; in the test on SMMC-7721 [9], 21.4 µM; in the test with K562 [10], 0.24 µM.
